Shown are actives, neighbours in structure and some others; about 1.9% of the full set was active somewhere.
DDE Tn7 FP inh – inhibitors of Tn7 peptide binding to human fibrin DD(E); 0.13% of 370,000 active; inhibition, % at 8.3 µM; AID 720508; FP displacement of FITC-Tn7 peptide from fibrin DD(E); 0% = median of compound wells per plate;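 active = inhibition above the mean of compounds falling within the control limits plus 3 SD of them, cut at about 14% in these data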;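 also: 0% = plate median of compound wells and 100% = 10 µM Aha-Tn7 peptide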
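Also added: labelled Tn7 tracer, 0.1 µM; Assay system: human fibrin DD(E) protein; Amount: 2 µM fibrin DD(E); Schedule: 10 min compound pre-incubation, 3 h probe incubation at room temperature; Repeats: one replicate per compound; Read-out basis: percent inhibition; Measured by: fluorescence polarization of the labelled Tn7 tracer.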
MBD2 DNA inh – blocks human MBD2 binding to methylated DNA; Q9UBB5; TR-FRET, MBD2 binding to methylated oligonucleotide; inhibition, % at 4.4 µM; 0.31% of 370,000 active; AID 686964; in the data active = inhibition above about 13%
TDP2 absorb – blocks human TDP2 phosphodiesterase activity. O95551. recombinant TDP2, T5PNP hydrolysis, p-nitrophenol absorbance 415 nm. inhibition, % at 12.8 µM. 0.34% of 370,000 active;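 active = inhibition above the mean of all tested compounds plus 3 SD, set per campaign, cut at about 25% in these data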;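 also: 0% = DMSO with enzyme and 100% = buffer with substrate but no TDP2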
Target sequence (O95551 whole entry, looked up): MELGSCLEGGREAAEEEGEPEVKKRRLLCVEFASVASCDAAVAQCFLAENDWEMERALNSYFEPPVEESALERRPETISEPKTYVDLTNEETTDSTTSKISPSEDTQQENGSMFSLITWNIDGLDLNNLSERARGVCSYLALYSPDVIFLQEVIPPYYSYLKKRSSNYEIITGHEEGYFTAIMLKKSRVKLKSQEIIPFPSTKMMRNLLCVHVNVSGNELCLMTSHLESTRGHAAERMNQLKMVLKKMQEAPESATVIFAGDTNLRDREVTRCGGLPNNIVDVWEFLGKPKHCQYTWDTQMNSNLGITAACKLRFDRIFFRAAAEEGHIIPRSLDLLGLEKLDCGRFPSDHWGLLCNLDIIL
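Test system: human TDP2 enzyme; Input: 120 nM TDP2 per well; Buffer or medium: Mg2+-containing Tris-HCl buffer, pH 7.5; Reagent: 5 mM T5PNP; Dosing: 12.8 µM single point, 1% DMSO; Incubation: reaction 2 h, 37 °C; Detection: p-Nitrophenol epi absorbance; Read-out: % inhibition relative to enzyme-containing and enzyme-free wells; Replicates: single well per compound.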
UHRF1 MBD2 ctr – blocks human UHRF1 binding to methylated DNA | Q96T88 | UHRF1 binding to methylated oligo, TR-FRET | inhibition, % at 4.4 µM | 0.75% of 370,000 active; in the data active = inhibition above about 21%;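 also: UHRF1 SRA domain binding a hemimethylated CpG hairpin DNA probe; 0% = median of test compound wells and 100% = reference inhibitor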
LEDGF integ inh – blocks HIV-1 LEDGF/p75-dependent DNA integration. inhibition, % at 3.7 µM. TR-FRET IN-LEDGF/p75 DNA integration, Eu/Cy5. 0.64% of 370,000 active;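 active = inhibition above the screen-wide mean plus 3 SD, cut at about 13% in these data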;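 also: signal is the Cy5 over europium emission ratio at 671 and 618 nm; 0% = plate median of compound wells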
DDE Tn6 FP inh – DD(E)-Tn6 binding inhibition, primary FP screen; 0.21% of 370,000 active; inhibition, % at 8.3 µM; AID 720509; P02675; Fibrin DD(E) TRITC-Tn6 fluorescence polarization displacement;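 active = inhibition above a per-campaign cutoff: mean of compounds within control limits plus 3 SD, cut at about 15% in these data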;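 also: 0% = median of all compound wells on the plate and 100% = blocking peptide control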
Tn6 DDE ctr – counter-screen hit for Tn6 peptide-fibrin DD(E) binding disruption | shares compounds with DDE Tn6 FP inh | TRITC-Tn6 fluorescence polarization displacement; 0% = median of compound wells, not DMSO | inhibition, % at 8.3 µM | 2% of 680 active;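 active = inhibition above the mean of test compounds lying between the control limits plus 3 SD of those, cut at about 14% in these data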;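 also: 0% = median of compound wells and 100% = wells with Aha-Tn7 blocking peptide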
Tn6 DDE conf – confirmation of inhibitors of Tn6 binding to human fibrin DD(E); shares compounds with DDE Tn6 FP inh; FP displacement of TRITC-Tn6 peptide from DD(E); 0% = per-plate median of test wells; inhibition, % at 8.3 µM; 10% of 680 active;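 active = inhibition above the mean of compounds lying within the control limits plus 3 SD, cut at about 16% in these data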;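 also: 100% = high control wells holding a competing inhibitor peptide at 10 µM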
Numbers without * were called inactive.

`COc1ccc(C2(C)NC(=O)N(CC(=O)NC(C)c3ccc(CC(C)C)cc3)C2=O)cc1` (centres undefined) gave DDE Tn7 FP inh 2, MBD2 DNA inh 0, TDP2 absorb 7, UHRF1 MBD2 ctr -3, LEDGF integ inh 2, DDE Tn6 FP inh 19*, Tn6 DDE ctr 9 and Tn6 DDE conf 0.
For Cc1ccc(SCC(=O)N2CCN(c3ccccn3)CC2)cc1 the results were DDE Tn7 FP inh 10, MBD2 DNA inh 4, TDP2 absorb 11, UHRF1 MBD2 ctr 1, LEDGF integ inh -4 and DDE Tn6 FP inh 3.
`CS(=O)(=O)c1cccc(-c2csc(N3CCC(C(N)=O)CC3)n2)c1` gave DDE Tn7 FP inh -3, MBD2 DNA inh -2, TDP2 absorb -11, UHRF1 MBD2 ctr -3, LEDGF integ inh -4, DDE Tn6 FP inh 16*, Tn6 DDE ctr 6 and Tn6 DDE conf -2.
`O=C(CSc1nnc(CNC(=O)c2ccco2)o1)NC1CCCC1` gave DDE Tn7 FP inh 7, MBD2 DNA inh 0, TDP2 absorb -1, UHRF1 MBD2 ctr 4, LEDGF integ inh 0, DDE Tn6 FP inh 16*, Tn6 DDE ctr 0 and Tn6 DDE conf -3.
For Cc1cc(N)ccc1-n1c(C)ccc1C the results were DDE Tn7 FP inh 4, MBD2 DNA inh -2, TDP2 absorb 12, UHRF1 MBD2 ctr -1, LEDGF integ inh 2, DDE Tn6 FP inh 154*, Tn6 DDE ctr 2 and Tn6 DDE conf 11.
`CCOC(=O)[C@@]12CCCC=C1N(CCc1ccc(Cl)cc1)C(=O)[C@H]2CC(=O)N1CCCCC1` gave DDE Tn7 FP inh 3, MBD2 DNA inh -5, TDP2 absorb -7, UHRF1 MBD2 ctr -3, LEDGF integ inh 6 and DDE Tn6 FP inh 3.
`CC(C)C[C@@H](COCc1ccc(Cl)cc1)N1CCN(C(=O)c2ccc(C(F)(F)F)cc2)CCC1=O` gave DDE Tn7 FP inh 7, MBD2 DNA inh -2, TDP2 absorb 11, UHRF1 MBD2 ctr 1, LEDGF integ inh -3 and DDE Tn6 FP inh -1.
Screening COC(=O)[C@]12C[C@H](CC(=O)N3CCOCC3)C(=O)N(CCC3=CCCCC3)C1=C[C@H](COCc1ccccc1)O[C@@H]2C returned DDE Tn7 FP inh 0, MBD2 DNA inh -6, TDP2 absorb 0, UHRF1 MBD2 ctr 1, LEDGF integ inh 1 and DDE Tn6 FP inh 4.
For COc1ccc(C(=O)N(CN2CCCC2=O)c2ccc(C)cc2)cc1 the results were DDE Tn7 FP inh 3, MBD2 DNA inh 1, TDP2 absorb 7, UHRF1 MBD2 ctr -3, LEDGF integ inh 1 and DDE Tn6 FP inh -10.
`C[C@]12Cc3ccccc3C1CC1=N[C@@H](c3ccc(C(F)(F)F)cc3)O[C@@]13C[C@@H]2C(=O)N3Cc1ccncc1` (some centres undefined) gave DDE Tn7 FP inh 1, MBD2 DNA inh 3, TDP2 absorb 4, UHRF1 MBD2 ctr -2, LEDGF integ inh -2 and DDE Tn6 FP inh -4.
Screening Cc1ccc(-c2c3c(nc4sc(C(N)=O)c(N)c24)CCCC3)o1 returned DDE Tn7 FP inh -1, MBD2 DNA inh -5, TDP2 absorb -2, UHRF1 MBD2 ctr -4, LEDGF integ inh 0 and DDE Tn6 FP inh -5.
Screening Cc1ccccc1C(=O)N1CCC(C(=O)Nc2ccccn2)CC1 returned DDE Tn7 FP inh 2, MBD2 DNA inh -2, TDP2 absorb -5, UHRF1 MBD2 ctr 3, LEDGF integ inh -4, DDE Tn6 FP inh 44*, Tn6 DDE ctr 1 and Tn6 DDE conf -4.
Screening O=C(Cc1cc(=O)[nH][nH]1)N/N=C/c1ccccc1C(F)(F)F returned DDE Tn7 FP inh -4, MBD2 DNA inh -4, TDP2 absorb -3, UHRF1 MBD2 ctr -7, LEDGF integ inh 2 and DDE Tn6 FP inh 4.
`COc1cc(CC(=O)OCC(=O)NC2CCCCC2C)cc(OC)c1OC` (centres undefined) gave DDE Tn7 FP inh 8, MBD2 DNA inh -1, TDP2 absorb 4, UHRF1 MBD2 ctr 0, LEDGF integ inh 3, DDE Tn6 FP inh 26*, Tn6 DDE ctr -8 and Tn6 DDE conf -9.
`COC(=O)[C@]12C[C@H](CC(=O)NCC34CC5CC(CC(C5)C3)C4)C(=O)N(Cc3ccc(Cl)cc3Cl)C1=C[C@H](C1CCCC1)O[C@@H]2C` gave DDE Tn7 FP inh 0, MBD2 DNA inh 1, TDP2 absorb -10, UHRF1 MBD2 ctr -1, LEDGF integ inh 6 and DDE Tn6 FP inh -2.
CC(C)C(=O)NCCc1nc2ccccc2n1CCOc1ccccc1 was read as DDE Tn7 FP inh 1, MBD2 DNA inh 1, TDP2 absorb -5, UHRF1 MBD2 ctr 5, LEDGF integ inh 1, DDE Tn6 FP inh 15*, Tn6 DDE ctr 9 and Tn6 DDE conf 8.
Screening COc1ccc2cc(C(=O)CS(=O)(=O)c3ccc(Cl)cc3)c(=O)oc2c1 returned DDE Tn7 FP inh -14, MBD2 DNA inh -7, TDP2 absorb -10, UHRF1 MBD2 ctr -2, LEDGF integ inh 2 and DDE Tn6 FP inh 1.
`Cc1cc(C)nc(NS(=O)(=O)c2ccc(NC(=O)C3(c4ccc([N+](=O)[O-])cc4)CCCC3)cc2)n1` gave DDE Tn7 FP inh 6, MBD2 DNA inh -1, TDP2 absorb 16, UHRF1 MBD2 ctr 2, LEDGF integ inh 2 and DDE Tn6 FP inh 6.
For CC(C)CCn1c(=O)c2ccccc2n2c(CN3CCOCC3)nnc12 the results were DDE Tn7 FP inh -2, MBD2 DNA inh -1, TDP2 absorb 0, UHRF1 MBD2 ctr 8, LEDGF integ inh 0, DDE Tn6 FP inh 16*, Tn6 DDE ctr 1 and Tn6 DDE conf 0.
For O=C(NCC1CCN(C(=O)C(=O)c2cccs2)CC1)c1ccc2ccccc2c1 the results were DDE Tn7 FP inh 0, MBD2 DNA inh 3, TDP2 absorb 3, UHRF1 MBD2 ctr 1, LEDGF integ inh -2 and DDE Tn6 FP inh -1.
Screening COc1ccc(C(=O)c2ccsc2N)cc1 returned DDE Tn7 FP inh 3, MBD2 DNA inh -5, TDP2 absorb 8, UHRF1 MBD2 ctr -4, LEDGF integ inh -2, DDE Tn6 FP inh 19*, Tn6 DDE ctr -6 and Tn6 DDE conf -8.
Cc1ccc(NC(=O)Cc2nc(CCl)cs2)cc1 was read as DDE Tn7 FP inh 4, MBD2 DNA inh -4, TDP2 absorb -6, UHRF1 MBD2 ctr -1, LEDGF integ inh 0, DDE Tn6 FP inh 15*, Tn6 DDE ctr 3 and Tn6 DDE conf 1.
